Laboratory results from ChEMBL document CHEMBL5356984 (RSC Med Chem, 2023).

Legend:
SK-BR-3 = assay: Antiproliferative activity against human SK-BR-3 cells assessed as inhibition of cell viability measured after 48 hrs by MTT assay; type: functional, cell-based; conditions: SK-BR-3, 48 h
Procedure, shortened: (§1)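 MTT cell viability read-out; IC50 obtained by non-linear regression of concentration–response data; values are mean ± SD of three independent experiments.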

HCC1806 = assay: Antiproliferative activity against human HCC1806 cells assessed as inhibition of cell viability measured after 48 hrs by MTT assay; type: functional, cell-based; conditions: HCC1806, 48 h; procedure, shortened: as §1
MDA-MB-468 = assay: Antiproliferative activity against human MDA-MB-468 cells assessed as inhibition of cell viability measured after 48 hrs by MTT assay; type: functional, cell-based; conditions: MDA-MB-468, 48 h; procedure, shortened: as §1
MCF7 [1] = assay: Antiproliferative activity against human MCF7 cells assessed as inhibition of cell viability measured after 48 hrs by MTT assay; type: functional, cell-based; conditions: MCF7, 48 h; procedure, shortened: as §1
BT-474 = assay: Antiproliferative activity against human BT-474 cells assessed as inhibition of cell viability measured after 48 hrs by MTT assay; type: functional, cell-based; conditions: BT-474, 48 h; procedure, shortened: as §1
MDA-MB-231 = assay: Antiproliferative activity against human MDA-MB-231 cells assessed as inhibition of cell viability measured after 48 hrs by MTT assay; type: functional, cell-based; conditions: MDA-MB-231, 48 h; procedure, shortened: as §1
HEK-293T = assay: Cytotoxicity against HEK293T cells assessed as cell growth inhibition measured after 48 hrs by MTT assay; type: functional, cell-based; conditions: Homo sapiens; procedure, shortened: as §1
[2] = Thermal stability of compound in boiling toluene at 120 degreeC assessed as time taken for compound decomposition at 1 mg/ml by HPLC analysis; type: physicochemical; conditions: read-out: T50
MCF7 [3] = assay: Antiproliferative activity against human MCF7 cells assessed as inhibition of cell viability at 20 uM measured after 48 hrs by MTT assay relative to control; type: functional

Structure (SMILES): COC1=C2C[C@@H](C)C[C@H](OC)[C@H](O)[C@@H](C)/C=C(\C)[C@H](OC(N)=O)[C@@H](OC)/C=C\C=C(/C)C(=O)NC(=CC1=O)C2=O [GELDANAMYCIN]
- IC50 (SK-BR-3): 0.033 µM
- IC50 (HCC1806): 0.12 µM
- IC50 (MDA-MB-468): 0.033 µM
- IC50 (MCF7 [1]): 0.13 µM
- IC50 (BT-474): 0.027 µM
- IC50 (MDA-MB-231): 0.15 µM
- IC50 (HEK-293T): 0.53 µM

Structure (SMILES): CO[C@@H]1[C@@H](OC(N)=O)[C@@H](O)[C@H](Oc2ccc3c(O)c(NC(=O)c4ccc(O)c(CC=C(C)C)c4)c(=O)oc3c2C)OC1(C)C [NOVOBIOCIN]
- IC50 (HEK-293T): > 100 µM

Structure (SMILES): CC(C)=CCC[C@]1(C)/C=C/[C@@H](OC(=O)C=C(C)C)[C@](C)(O)/C=C/C(=O)/C(CN2CCN(C)CC2)=C\C1
- half-life at 1 mg/ml [2]: < 5 min

Structure (SMILES): COc1cc(/C=C/C(=O)/C=C/N2CCN(C)CC2)cc(OC)c1
- IC50 (HCC1806): 14.8 µM
- IC50 (MDA-MB-468): > 20 µM
- IC50 (MCF7 [1]): 14.2 µM
- inhibition at 20 µM (MCF7 [3]): > 50%
- IC50 (MDA-MB-231): 9.13 µM

Structure (SMILES): COc1cc(/C=C/C(=O)/C=C/N(C)CCN(C)C)cc(OC)c1
- IC50 (HCC1806): 14.7 µM
- IC50 (MDA-MB-468): > 20 µM
- IC50 (MCF7 [1]): 16.7 µM
- inhibition at 20 µM (MCF7 [3]): > 50%
- IC50 (MDA-MB-231): 12.9 µM

Structure (SMILES): CN1CCN(/C=C/C(=O)/C=C/c2cccc3c2OCO3)CC1
- IC50 (HCC1806): 13.2 µM
- IC50 (MDA-MB-468): > 20 µM
- IC50 (MCF7 [1]): 12.9 µM
- inhibition at 20 µM (MCF7 [3]): > 50%
- IC50 (MDA-MB-231): 8.14 µM
